Calls of active or inactive are those of the source. The calls are words filed in the database; no cut-off is given here.
What was measured:
[1] = Binding affinity to F10T duplex DNA (unknown origin) assessed as change in melting temperature by FRET assay
How it was run: (§1)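 Fluorescence melting on real-time PCR instrument; 0.4 μM labelled oligonucleotide (FPu22T or duplex-forming F10T), ligand 2.0 μM, in 10 mM Tris-HCl pH 7.4 with 10 or 60 mM KCl; ex 470/em 530 nm at 1 °C steps over 37–99 °C, 30 s equilibration each; ΔTm = Tm(DNA+ligand) − Tm(DNA).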

[2] = Binding affinity to 5'-FPu22T-3'-labelled c-myc G-quadruplex DNA (unknown origin) assessed as change in melting temperature by FRET assay; how it was run: as §1
[3] = Cytotoxicity against mouse primary mesangial cells assessed as reduction in cell viability after 48 hrs by MTT assay; type: toxicity
[4] = Cytotoxicity against human CA46 cells assessed as reduction in cell viability after 48 hrs by MTT assay; type: functional, cell-based; details: CA46, 48 h
[5] = Cytotoxicity against human Raji cells assessed as reduction in cell viability after 48 hrs by MTT assay; type: functional, cell-based
[6] = Cytotoxicity against human A549 cells assessed as reduction in cell viability after 48 hrs by MTT assay; type: functional, cell-based; details: A549, 48 h
[7] = Cytotoxicity against human HeLa cells assessed as reduction in cell viability after 48 hrs by MTT assay; type: functional, cell-based
[8] = Binding affinity to biotinylated 5'-Pu22-3'-labelled c-myc G-quadruplex DNA (unknown origin) after 240 secs by SPR assay
How it was run: (§2)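 SPR: biotinylated Pu22 and biotinylated duplex folded in 50 mM Tris-HCl pH 7.4, 150 mM KCl, 0.005% Tween20, captured (~1000 RU) on separate flow cells with a blank reference; ligand 0.0625–10 μM in running buffer, 240 s association then 240 s dissociation at 25 °C; equilibrium KD derived.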

[9] = Selectivity ratio of Kd for double stranded DNA (unknown origin) to Kd for biotinylated 5'-Pu22-3'-labelled c-myc G-quadruplex DNA
[10] = Binding affinity to biotinylated double stranded DNA (unknown origin) after 240 secs by SPR assay; how it was run: as §2
[11] = Binding affinity to 5'-FPu22T-3'-labelled c-myc G-quadruplex DNA (unknown origin) assessed as change in melting temperature at 2 uM in presence ds26 DNA of by FRET assay
How it was run: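 FRET melting of 0.4 μM labelled FPu22T with ligand 2.0 μM, alone or with 10-fold (4 μM), 50-fold (20 μM) or 100-fold (40 μM) excess unlabelled duplex ds26 as competitor; Tris-HCl 10 mM pH 7.4 with 10 or 60 mM KCl; ex 470/em 530 nm read every 1 °C from 37–99 °C, 30 s hold; ΔTm = Tm(DNA+ligand) − Tm(DNA).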

Compound	ΔTm [1]	ΔTm [2]	Kd [8]	Selectivity ratio [9]	Kd [10]	Activity [11]	IC50 at 48 h [3]	IC50 [4]	IC50 [5]	IC50 [6]	IC50 [7]
CN(C)CCCNCCC(=O)Nc1ccc(C(=O)Nc2cc(Cl)ccc2-c2nc(NCCCN(C)C)c3ccccc3n2)cc1	0.6 °C	16.6 °C									
CCN(CC)CCC(=O)Nc1ccc(Nc2nc(-c3ccccc3)nc3ccccc23)cc1	0.2 °C	4.6 °C	> 10 µM				6.2 µM	3.6 µM	8.5 µM	17.6 µM	8.3 µM
CCN(CC)CCNCCOc1ccc(Nc2nc(-c3ccccc3O)nc3ccccc23)cc1	0.2 °C	0.4 °C	> 10 µM								
CN1CCN(CCOc2ccc(Nc3nc(-c4ccccc4O)nc4ccccc34)cc2)CC1	0.1 °C	0.4 °C	> 10 µM								
O=C(CN1CCOCC1)Nc1ccc(Nc2nc(-c3ccccc3NC(=O)CN3CCOCC3)nc3ccccc23)cc1	0.2 °C	0.2 °C	8.08 µM				> 50 µM	2.14 µM	12 µM	> 50 µM	> 50 µM
Oc1ccccc1-c1nc(Nc2ccc(OCCN3CCCCC3)cc2)c2ccccc2n1	0.2 °C	1.4 °C	> 10 µM								
CCN(CC)CC(=O)Nc1ccc(Nc2nc(Cl)nc3ccccc23)cc1	0.1 °C	0.1 °C					> 50 µM	33.2 µM	> 50 µM	> 50 µM	> 50 µM
Oc1ccccc1-c1nc(Nc2ccc(OCCN3CCCC3)cc2)c2ccccc2n1	0.2 °C	1.6 °C									
Oc1ccccc1-c1nc(Nc2ccc(OCCN3CCOCC3)cc2)c2ccccc2n1	0.1 °C	0.7 °C									
CCN(CC)CCOc1ccc(Nc2nc(-c3ccccc3O)nc3ccccc23)cc1	0.1 °C	0.4 °C	> 10 µM								

Further lines, with some results ahead:

ΔTm [1]	ΔTm [2]	Kd [8]	Selectivity ratio [9]	Kd [10]	Activity [11]	Compound	IC50 at 48 h [3]	IC50 [4]	IC50 [5]	IC50 [6]	IC50 [7]
0.2 °C	8.2 °C	2.46 µM				CCN(CC)CCCOc1ccc(Nc2nc(N(CC)CC)nc3ccccc23)cc1	8.1 µM	12.2 µM	5.7 µM	4.8 µM	2.3 µM
0.1 °C	1 °C	5.52 µM				CCN(CC)CCC(=O)Nc1ccc(Nc2nc(Cl)nc3ccccc23)cc1	> 50 µM	31.3 µM	> 50 µM	45.3 µM	> 50 µM
0.3 °C	4.8 °C	1.33 µM				O=C(CCN1CCOCC1)Nc1ccc(Nc2nc(-c3ccccc3NC(=O)CCN3CCOCC3)nc3ccccc23)cc1	> 50 µM	> 50 µM	> 50 µM	> 50 µM	> 50 µM
0.8 °C	12.6 °C	0.55 µM	> 18.2	> 10 µM	Active	O=C(CCCN1CCCC1)Nc1ccc(Nc2nc(-c3ccccc3NC(=O)CCCN3CCCC3)nc3ccccc23)cc1	> 50 µM	13.7 µM	31.6 µM	27.2 µM	22.4 µM
0.3 °C	8.8 °C	3.94 µM				CCN(CC)CC(=O)Nc1ccc(Nc2nc(-c3ccccc3NC(=O)CN(CC)CC)nc3ccccc23)cc1	2.7 µM	3.14 µM	6.5 µM	> 50 µM	29.8 µM
0.4 °C	13.1 °C	0.52 µM	> 19.2	> 10 µM	Active	CCN(CC)CCCCC(=O)Nc1ccc(Nc2nc(-c3ccccc3NC(=O)CCCCN(CC)CC)nc3ccccc23)cc1	> 50 µM	5.7 µM	12.6 µM	> 50 µM	12.7 µM
3.6 °C	26.6 °C	1.6 µM	3.9	6.21 µM	Active	CCN(CC)CCCNCCC(=O)Nc1ccc(Nc2nc(-c3ccccc3NC(=O)CCNCCCN(CC)CC)nc3ccccc23)cc1	> 50 µM	> 50 µM	> 50 µM	> 50 µM	> 50 µM
0.1 °C	5.3 °C	4.68 µM				CCN(CC)CCC(=O)Nc1ccc(Nc2nc(-c3ccccc3N)nc3ccccc23)cc1	5.7 µM	3.3 µM	14.5 µM	9.1 µM	7.2 µM
0.4 °C	7.1 °C	2.89 µM				CCN(CC)CCOc1ccc(Nc2nc(N(CC)CC)nc3ccccc23)cc1	9.8 µM	20.5 µM	20.3 µM	5 µM	17.4 µM
0.4 °C	10 °C	3.34 µM	> 3	> 10 µM		CCN(CC)CC(=O)Nc1ccc(Nc2nc(N(CC)CC)nc3ccccc23)cc1	10.2 µM	4.2 µM	13.5 µM	20.8 µM	21 µM
3.7 °C	21.8 °C	0.57 µM	10.3	5.89 µM	Active	CN(C)CCCNCCC(=O)Nc1ccc(Nc2nc(-c3ccccc3NC(=O)CCNCCCN(C)C)nc3ccccc23)cc1	> 50 µM	> 50 µM	> 50 µM	> 50 µM	> 50 µM
0.9 °C	13.6 °C	0.54 µM	> 18.5	> 10 µM	Active	CCN(CC)CCCC(=O)Nc1ccc(Nc2nc(-c3ccccc3NC(=O)CCCN(CC)CC)nc3ccccc23)cc1	> 50 µM	21 µM	27.3 µM	24.5 µM	32.5 µM
0.7 °C	7.2 °C	6.3 µM				CCN(CC)CC(=O)Nc1ccc(Nc2nc(-c3ccc(O)cc3)nc3ccccc23)cc1	12.9 µM	13.3 µM	12.9 µM	27 µM	21 µM
0.2 °C	12.2 °C	1.64 µM	> 6.1	> 10 µM	Active	CCN(CC)CCC(=O)Nc1ccc(Nc2nc(N(CC)CC)nc3ccccc23)cc1	6.4 µM	10.3 µM	5.1 µM	6.1 µM	6.3 µM
3.7 °C	11.4 °C	0.49 µM	18.7	9.18 µM		CCN(CC)CCC(=O)Nc1cc(Cl)ccc1-c1nc(NCCCN(C)C)c2ccccc2n1					
0.1 °C	12.5 °C	0.61 µM				CN1CCN(CC(=O)Nc2ccc(Nc3nc(-c4ccccc4NC(=O)CN4CCN(C)CC4)nc4ccccc34)cc2)CC1	38.2 µM	12.3 µM	17.9 µM	21.6 µM	28.7 µM

— ChEMBL document CHEMBL3865800, “Design, synthesis and biological evaluation of 4-anilinoquinazoline derivatives as new c-myc G-quadruplex ligands” (Eur J Med Chem, 2016)
